Data as given in ChEMBL document CHEMBL3112550, “Specific features of HIV-1 integrase inhibition by bisphosphonate derivatives” (Eur J Med Chem, 2014).
Activity calls are given as the source filed them. The rule behind the calls is not given here.

How the values were obtained:
[1] = molecular target: Human immunodeficiency virus type 1 integrase (Human immunodeficiency virus 1) (UniProt Q7ZJM1); test: Inhibition of HIV-1 integrase expressed in Escherichia coli using [32P]-labeled U5B/U5A DNA as substrate assessed as inhibition of 3'-processing reaction up to 250 uM after 2 hrs by PAGE analysis in presence of Mg2+
Sequence of Human immunodeficiency virus type 1 integrase (Human immunodeficiency virus 1) (Q7ZJM1 as listed by the source): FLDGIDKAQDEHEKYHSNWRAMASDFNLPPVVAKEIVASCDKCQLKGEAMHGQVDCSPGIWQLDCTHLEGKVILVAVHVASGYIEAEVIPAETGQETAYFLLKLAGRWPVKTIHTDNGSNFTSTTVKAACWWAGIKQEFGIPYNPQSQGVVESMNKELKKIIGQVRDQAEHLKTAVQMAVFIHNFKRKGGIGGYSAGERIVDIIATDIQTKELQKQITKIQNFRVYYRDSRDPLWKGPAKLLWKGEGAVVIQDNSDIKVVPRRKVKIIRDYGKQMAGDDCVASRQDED
How it was run: (§1)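 3'-Processing: 32P-labeled U5B/U5A (3 nM) with IN (100 nM) in buffer A (20 mM HEPES pH 7.2, 7.5 mM MgCl2 or MnCl2, 1 mM DTT), increasing inhibitor, 37°C, 2 h; stopped with EDTA solution, phenol–chloroform extracted, ethanol precipitated, resolved on denaturing 20% PAGE, phosphorimager-quantified.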

[2] = molecular target: T1, Human immunodeficiency virus type 1 integrase (Human immunodeficiency virus 1, UniProt Q7ZJM1); test: Non-competitive inhibition of HIV-1 integrase expressed in Escherichia coli using [32P]-labeled U5B/U5A DNA as substrate after 1 hr by double-reciprocal plot analysis in presence of Mn2+
T1 sequence (Q7ZJM1 whole entry): as the sequence (Q7ZJM1 as listed by the source) above
How it was run: (§2)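 Kinetics: IN (100 nM) incubated with 32P-labeled U5B/U5A (2.5–12.5 nM) plus inhibitor (0–39 μM or 0–15 μM, depending on compound) in buffer A (20 mM HEPES pH 7.2, 7.5 mM MgCl2 or MnCl2, 1 mM DTT), 1 h, 37°C. Initial 3'-processing rate vs substrate concentration at varied inhibitor levels plotted double-reciprocally; Km and KI calculated from the fitted inhibition model.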

[3] = molecular target: Human immunodeficiency virus type 1 integrase (Human immunodeficiency virus 1, UniProt Q7ZJM1, N155H); test: Inhibition of HIV-1 integrase N155H mutant expressed in Escherichia coli using [32P]-labeled U5B/U5A DNA as substrate assessed as inhibition of 3'-processing reaction after 2 hrs by PAGE analysis in presence of Mg2+
Sequence of Human immunodeficiency virus type 1 integrase (Human immunodeficiency virus 1, UniProt Q7ZJM1, N155H) (Q7ZJM1 entry or part of it N155H): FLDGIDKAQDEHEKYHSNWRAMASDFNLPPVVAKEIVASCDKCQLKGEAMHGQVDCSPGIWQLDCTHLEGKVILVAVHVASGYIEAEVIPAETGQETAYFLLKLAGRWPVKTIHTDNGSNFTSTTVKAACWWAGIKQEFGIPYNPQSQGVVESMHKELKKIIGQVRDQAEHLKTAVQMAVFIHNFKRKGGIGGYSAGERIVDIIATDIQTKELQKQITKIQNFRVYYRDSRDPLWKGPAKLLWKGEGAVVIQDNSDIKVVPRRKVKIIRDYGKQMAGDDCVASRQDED
How it was run: (§3)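 3'-processing: 32P-labelled U5B/U5A duplex mimicking the HIV-1 U5 LTR end (3 nM) incubated with integrase (100 nM) in 20 mM HEPES pH 7.2, 7.5 mM MgCl2, 1 mM DTT, with increasing inhibitor concentrations, 37°C, 2 h. Stopped with EDTA, phenol-chloroform extracted, ethanol precipitated. Products resolved on denaturing 20% PAGE, phosphorimaged, reaction efficiency quantified.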

[4] = molecular target: Human immunodeficiency virus type 1 integrase (Human immunodeficiency virus 1, UniProt Q7ZJM1, G140S); test: Inhibition of HIV-1 integrase G140S mutant expressed in Escherichia coli using [32P]-labeled U5B/U5A DNA as substrate assessed as inhibition of 3'-processing reaction after 2 hrs by PAGE analysis in presence of Mg2+; how it was run: as §3
Sequence of Human immunodeficiency virus type 1 integrase (Human immunodeficiency virus 1, UniProt Q7ZJM1, G140S) (Q7ZJM1 entry or part of it G140S): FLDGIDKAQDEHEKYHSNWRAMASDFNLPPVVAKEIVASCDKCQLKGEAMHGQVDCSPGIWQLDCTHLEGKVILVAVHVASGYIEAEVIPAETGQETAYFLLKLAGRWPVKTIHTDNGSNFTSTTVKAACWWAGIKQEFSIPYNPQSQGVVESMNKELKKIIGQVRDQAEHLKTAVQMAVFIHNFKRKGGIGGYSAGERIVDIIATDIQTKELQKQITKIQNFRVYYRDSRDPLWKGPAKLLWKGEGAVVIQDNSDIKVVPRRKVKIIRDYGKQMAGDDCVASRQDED

[5] = molecular target: T1, Human immunodeficiency virus type 1 integrase; test: Inhibition of HIV-1 GST-tagged integrase-His6-tagged LEDGF complex expressed in Escherichia coli BL21(DE3) using [32P]-labeled U5B/U5A DNA as substrate assessed as inhibition of 3'-processing reaction after 2 hrs by PAGE analysis in presence of Mn2+
How it was run: (§4)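 IN/LEDGF complex (IN combined with 50 nM LEDGF) processing 32P-labeled U5B/U5A (3 nM) in buffer A (20 mM HEPES pH 7.2, 7.5 mM MgCl2 or MnCl2, 1 mM DTT) with increasing inhibitor, 37°C, 2 h; products separated by denaturing 20% PAGE and quantified by phosphorimaging.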

[6] = molecular target: Human immunodeficiency virus type 1 integrase (Human immunodeficiency virus 1, UniProt Q7ZJM1, E92Q); test: Inhibition of HIV-1 integrase E92Q mutant expressed in Escherichia coli using [32P]-labeled U5B/U5A DNA as substrate assessed as inhibition of 3'-processing reaction after 2 hrs by PAGE analysis in presence of Mg2+; how it was run: as §3
Sequence of Human immunodeficiency virus type 1 integrase (Human immunodeficiency virus 1, UniProt Q7ZJM1, E92Q) (Q7ZJM1 entry or part of it E92Q): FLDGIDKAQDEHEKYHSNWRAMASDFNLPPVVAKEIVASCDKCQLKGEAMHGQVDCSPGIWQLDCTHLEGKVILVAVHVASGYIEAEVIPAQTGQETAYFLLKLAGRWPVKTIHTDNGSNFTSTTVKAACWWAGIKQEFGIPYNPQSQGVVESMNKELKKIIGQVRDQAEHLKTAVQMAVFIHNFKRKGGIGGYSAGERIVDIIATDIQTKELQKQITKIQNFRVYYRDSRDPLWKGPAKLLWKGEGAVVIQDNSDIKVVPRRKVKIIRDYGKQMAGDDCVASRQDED

[7] = molecular target: T1, Human immunodeficiency virus type 1 integrase; test: Inhibition of HIV-1 integrase expressed in Escherichia coli using [32P]-labeled U5B-2/U5A DNA as substrate assessed as inhibition of strand transfer reaction after 2 hrs by PAGE analysis in presence of Mn2+
How it was run: (§5)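 Strand transfer: 32P-labeled U5B-2/U5A duplex (10 nM) with IN (100 nM) in buffer A (20 mM HEPES pH 7.2, 7.5 mM MgCl2 or MnCl2, 1 mM DTT), increasing inhibitor, 37°C, 2 h. EDTA-containing stop solution, phenol–chloroform extraction, ethanol precipitation, denaturing 20% PAGE, phosphorimager quantification of reaction efficiency.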

[8] = molecular target: T1, Human immunodeficiency virus type 1 integrase; test: Inhibition of HIV-1 integrase expressed in Escherichia coli using [32P]-labeled U5B/U5A DNA as substrate assessed as inhibition of 3'-processing reaction after 2 hrs by PAGE analysis in presence of Mn2+; how it was run: as §1
[9] = molecular target: T1, Human immunodeficiency virus type 1 integrase; test: Inhibition of HIV-1 integrase expressed in Escherichia coli using [32P]-labeled U5B-2/U5A DNA as substrate assessed as inhibition of strand transfer reaction after 2 hrs by PAGE analysis in presence of Mg2+; how it was run: as §5
[10] = molecular target: T1, Human immunodeficiency virus type 1 integrase; test: Inhibition of HIV-1 GST-tagged integrase-His6-tagged LEDGF complex expressed in Escherichia coli BL21(DE3) using [32P]-labeled U5B/U5A DNA as substrate assessed as inhibition of 3'-processing reaction after 2 hrs by PAGE analysis in presence of Mg2+; how it was run: as §4
[11] = molecular target: T1, Human immunodeficiency virus type 1 integrase; test: Displacement of [32P]-labeled U5B/U5A DNA from HIV-1 integrase expressed in Escherichia coli in presence of Mn2+
How it was run: (§6)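 DRaCALA binding: 32P-labeled U5B/U5A (3 nM) with IN in buffer A (20 mM HEPES pH 7.2, 7.5 mM MgCl2 or MnCl2, 1 mM DTT), compound 0–500 μM, 25°C for 20 min; mixture spotted on nitrocellulose membrane, bound DNA quantified by phosphorimaging.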

[12] = molecular target: T1, Human immunodeficiency virus type 1 integrase; test: Displacement of [32P]-labeled U5B/U5A DNA from HIV-1 integrase expressed in Escherichia coli in presence of Mg2+; how it was run: as §6
[13] = molecular target: T1, Human immunodeficiency virus type 1 integrase; test: (§7) Inhibition of HIV-1 integrase expressed in Escherichia coli using [32P]-labeled U5B/U5A DNA as substrate assessed as inhibition of 3'-processing reaction after 2 hrs by PAGE analysis in presence of Mg2+; how it was run: as §1
[14] = molecular target: T1, Human immunodeficiency virus type 1 integrase; test: Competitive inhibition of HIV-1 integrase expressed in Escherichia coli using [32P]-labeled U5B/U5A DNA as substrate after 1 hr by double-reciprocal plot analysis in presence of Mg2+; how it was run: as §2
[15] = molecular target: Human immunodeficiency virus type 1 integrase (Human immunodeficiency virus 1, UniProt Q7ZJM1, E138K); test: Inhibition of HIV-1 integrase E138K mutant expressed in Escherichia coli using [32P]-labeled U5B/U5A DNA as substrate assessed as inhibition of 3'-processing reaction after 2 hrs by PAGE analysis in presence of Mg2+; how it was run: as §3
Sequence of Human immunodeficiency virus type 1 integrase (Human immunodeficiency virus 1, UniProt Q7ZJM1, E138K) (Q7ZJM1 entry or part of it E138K): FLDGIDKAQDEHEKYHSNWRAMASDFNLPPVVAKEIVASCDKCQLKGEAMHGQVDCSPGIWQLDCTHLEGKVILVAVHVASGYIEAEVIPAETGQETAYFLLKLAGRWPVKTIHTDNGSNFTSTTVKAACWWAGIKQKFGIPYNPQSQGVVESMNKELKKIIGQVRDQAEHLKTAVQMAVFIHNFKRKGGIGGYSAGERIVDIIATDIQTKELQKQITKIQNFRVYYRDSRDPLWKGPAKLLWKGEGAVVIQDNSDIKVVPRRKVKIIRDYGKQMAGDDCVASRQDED

[16] = molecular target: Human immunodeficiency virus type 1 integrase (Human immunodeficiency virus 1) (UniProt Q7ZJM1); test: Inhibition of HIV-1 integrase expressed in Escherichia coli using [32P]-labeled U5B/U5A DNA as substrate assessed as inhibition of 3'-processing reaction up to 500 uM after 2 hrs by PAGE analysis in presence of Mg2+; how it was run: as §3
[17] = molecular target: Human immunodeficiency virus type 1 integrase (Human immunodeficiency virus 1) (UniProt Q7ZJM1); test: Ratio of IC50 for HIV-1 integrase-mediated 3'-processing reaction in presence of Mg2+ to IC50 for HIV-1 integrase-mediated strand transfer reaction in presence of Mg2+
[18] = molecular target: T1, Human immunodeficiency virus type 1 integrase; test: Non-competitive inhibition of HIV-1 integrase expressed in Escherichia coli using [32P]-labeled U5B/U5A DNA as substrate after 1 hr by double-reciprocal plot analysis in presence of Mg2+; how it was run: as §2
[19] = molecular target: Human immunodeficiency virus type 1 integrase (Human immunodeficiency virus 1) (UniProt Q7ZJM1); test: as §7; how it was run: as §1

Compound: NC(Cc1ccccc1)(P(=O)(O)O)P(=O)(O)O
- inhibition [1]: inactive

Compound: O=P(O)(O)C(O)(Cc1ccc(Cl)c(Cl)c1)P(=O)(O)O
- Ki [2]: 4.4 µM
- IC50 [3]: 35 µM
- IC50 [4]: 35 µM
- IC50 [5]: 4.5 µM
- IC50 [6]: 35 µM
- IC50 [7]: 4 µM
- IC50 [8]: 5 µM
- IC50 [9]: 45 µM
- IC50 [10]: > 250 µM
- IC50 [11]: > 500 µM
- IC50 [12]: 150 µM
- IC50 [13]: 35 µM
- Ki [14]: 38 µM
- IC50 [15]: 35 µM

Compound: O=P(O)(O)C(O)(CCCCc1ccccc1)P(=O)(O)O
- inhibition [1]: inactive

Compound: O=P(O)(O)C(Cc1ccc(Cl)c(Cl)c1)P(=O)(O)O
- IC50 [5]: 6 µM
- IC50 [7]: 5 µM
- IC50 [8]: 5 µM
- IC50 [9]: 30 µM
- IC50 [10]: > 250 µM
- IC50 [11]: > 500 µM
- IC50 [12]: 130 µM
- IC50 [13]: 30 µM

Compound: O=P(O)(O)C(O)(Cc1ccc(Cl)cc1)P(=O)(O)O
- IC50 [5]: 8 µM
- IC50 [7]: 6 µM
- IC50 [8]: 5 µM
- IC50 [9]: 42 µM
- IC50 [10]: > 250 µM
- IC50 [11]: > 500 µM
- IC50 [12]: 70 µM
- IC50 [13]: 20 µM

Compound: CCc1cccc[n+]1CC(O)(P(=O)(O)O)P(=O)(O)O
- inhibition [1]: inactive

Compound: O=P(O)(O)C(O)(C[n+]1cccc(O)c1)P(=O)(O)O
- inhibition [1]: inactive

Compound: O=P(O)(O)C(O)(C[n+]1ccccc1)P(=O)(O)O
- inhibition [1]: inactive

Compound: O=P(O)(O)C(O)(Cc1ccccc1)P(=O)(O)O
- inhibition [1]: inactive

Compound: O=P(O)(O)Cc1ccc(Cl)c(Cl)c1
- inhibition [16]: inactive

Compound: O=P(O)(O)C(Cc1ccc(Cl)c(Cl)c1)(Cc1ccc(Cl)c(Cl)c1)P(=O)(O)O
- IC50 [7]: 0.8 µM
- IC50 [8]: 0.8 µM
- IC50 [9]: 16 µM
- IC50 [11]: > 500 µM
- IC50 [12]: 100 µM
- IC50 [13]: 20 µM

Compound: NC(Cc1ccc(Cl)c(Cl)c1)(P(=O)(O)O)P(=O)(O)O
- Ki [2]: 1 µM
- IC50 [3]: 7 µM
- IC50 [4]: 7 µM
- IC50 [5]: 2 µM
- Ratio IC50 [17]: 2
- IC50 [6]: 7 µM
- IC50 [7]: 2 µM
- IC50 [8]: 2 µM
- IC50 [9]: 3 µM
- IC50 [10]: 7 µM
- Ki [18]: 2 µM
- IC50 [11]: > 500 µM
- IC50 [12]: > 256 µM
- IC50 [13]: 7 µM
- IC50 [15]: 7 µM

Compound: O=P(O)(O)C(CNCCc1ccccc1)P(=O)(O)O
- inhibition [19]: inactive

Compound: O=P(O)(O)C(O)(CCc1ccccc1)P(=O)(O)O
- inhibition [1]: inactive

Compound: NC(C[n+]1ccccc1)(P(=O)(O)O)P(=O)(O)O
- inhibition [1]: inactive

Compound: O=P(O)(O)C(O)(C[n+]1ccc(-c2ccccc2)cc1)P(=O)(O)O
- inhibition [1]: inactive

Compound: O=P(O)(O)C(CNc1ccc(I)cc1)P(=O)(O)O
- inhibition [19]: inactive

Compound: O=P(O)(O)C(CNc1ccccc1)P(=O)(O)O
- inhibition [19]: inactive

Compound: O=C(O)Cc1ccc(Cl)c(Cl)c1
- inhibition [16]: inactive
